Cneo AK release – Cryptococcus neoformans cell lysis inducers, primary screen, AK release luminescence, single concentration | 0.2% of 360,000 active | lysis activity, % at 15 µM | C. neoformans lysis, adenylate kinase release luminescence, 4 h; normalised: neutral wells 0, clomiphene wells 100;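 active means mean lysis activity across replicates of at least 80%, whatever share of replicates individually reach that level; inactive means mean lysis activity below 80%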
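read-out = cell lysis signal | test system = log-phase Cryptococcus neoformans yeast cells | input = cells at 5 × 10^6 per mL | medium = fresh YPD growth medium | signal = luminescent adenylate kinase detection reagent | timing = 4 h at 37 °C static, read 1 h later | dosing = single dose | controls = Clomiphene as positive lysis control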
C2C12 statin – suppressors of statin myotoxicity in C2C12 myotubes, primary screen, cell-based, single point, plate reader; AID 602340, 2012; 0.78% of 330,000 active; C2C12 myotubes + simvastatin, ATP luminescence, 48 h; scaled: DMSO 0, geranylgeraniol control 100; rescue of ATP level, % at 7.49 µM;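 active means mean ATP rescue above about 67%, or every replicate alone reaching that limit, limit read from the data, passing the limit was not always enough; inconclusive means no clear call, values can overlap the other calls; inactive means mean under the limit and some replicate under it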;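 further: myotubes were challenged with 10 µM simvastatin during compound exposure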
Xi reactivation – activators of inactive X chromosome reactivation, primary screen, imaging, XiGFP fibroblasts, GFP high-content imaging, set 2; XiGFP mouse fibroblasts, % GFP-positive cells imaging, 3 d; cells co-treated with 5-aza-dC sensitizer; scaled so ellipticine positive control = 100%; activation, % at 7.58 µM; 0.055% of 360,000 active; AID 743238, 2013;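 active means mean normalized replicate activation at least 10% and every replicate at or above 10%; inconclusive means only one of the two criteria met; inactive means mean below 10% and not all replicates reach 10%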;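 further: 0% = median of on-plate neutral control wells and 100% = ellipticine 6 µM median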
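Assay system: SV40-immortalized XiGFP fibroblast cells, line 68-5-11; buffer or medium: DMEM plus 5-aza-dC sensitizer; compound: one concentration, pinned; timing: compounds 3 days, fix/stain 15 min at room temperature; benchmarks: positive control ellipticine, 6 µM final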
DENV2 CPE – inhibitors of DENV2 cytopathic effect, primary screen, cell-based, plate reader, single concentration; 1.7% of 350,000 active; DENV2-infected cells, cytopathic effect rescue; CPE inhibition, % at 9.99 µM; in the data active means CPE inhibition above about 20%, passing the limit was not always enough; inconclusive means no clear call, values can overlap the other calls; tested in BHK-21 cells;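 further: 0% = median of neutral control wells and 100% = median of positive control wells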
The depositor's hits bear a star; ? = inconclusive; nt = no result given. In the library only some 2.1% were active in any assay of this set; here they are far more common.

SMILES	Cneo AK release	C2C12 statin	Xi reactivation	DENV2 CPE
CCCSc1nc2c(c(=O)[nH]c(=O)n2C)n1C	1	92*	nt	nt
C[C@H](CO)N1C[C@H](C)[C@@H](CN(C)C(=O)Nc2ccccc2)Oc2ccc(NS(=O)(=O)c3ccc(Cl)cc3)cc2C1=O	2	10	0	8
COc1cccc(N2CCc3c(C)nc4ccc(Cl)cc4c32)c1	10	-40	1	41*
C[C@@H]1CN([C@@H](C)CO)C(=O)Cc2cc(NC(=O)Nc3ccccc3)ccc2O[C@H]1CN(C)Cc1ccc(Cl)c(Cl)c1	3	-33	-1	38*
C[C@@H]1CCCCO[C@@H](CN(C)CC2CC2)[C@@H](C)CN([C@H](C)CO)C(=O)c2cc(NC(=O)Nc3ccc(F)cc3)ccc2O1	2	48	0	78*
Cc1ccc(-n2ncc3c(=O)[nH]c(SCC(=O)N4CCOCC4)nc32)cc1	-2	129*	nt	nt
Cc1ccccc1-c1ccc([C@H]2[C@@H](CO)N3CCCCN(CC4CC4)C[C@H]23)cc1	49	7	0	17
O=C(Cc1cccs1)NCc1cccnc1	0	nt	nt	nt
CC(C)NC(=O)N(C)C[C@H]1Oc2c(NS(C)(=O)=O)cccc2C(=O)N(C)C[C@@H]1C	nt	nt	0	nt
CC(C)NC(=O)N1CCCCN2[C@@H](CO)[C@H](c3ccc(Br)cc3)[C@@H]2C1	2	11	0	-7
CCCC(=O)Nc1ccc2c(c1)C(=O)N(C)[C@@H]1CC[C@H](CC(=O)NCCc3ccccc3)O[C@@H]1CO2	0	-3	0	nt
O=C(Nc1cc(F)ccc1F)N1CC(=O)N2[C@@H](CO)[C@@H](c3ccc(-c4cccnc4)cc3)[C@@H]2C1	nt	nt	0	23*
O=C(Nc1ccc(F)cc1)N[C@H]1CC[C@@H](CCn2cc(-c3ccc(F)cc3)nn2)O[C@H]1CO	0	4	1	-9
CNC[C@H]1Oc2ccc(NC(=O)NC(C)C)cc2C(=O)N([C@@H](C)CO)C[C@@H]1C	2	-6	0	28*
O=C(OC(C(=O)NCc1ccc2c(c1)OCO2)c1ccccc1F)c1ccco1 (stereo unspecified)	1	84*	nt	nt
C[C@@H]1CCCCO[C@@H](CN(C)C(=O)Cc2ccccc2)[C@H](C)CN([C@@H](C)CO)C(=O)c2cc(NC(=O)c3ccccc3)ccc2O1	0	nt	0	0
CCCC1NC(=O)c2cc3ccccc3cc2-n2c1nc1ccc(F)cc1c2=O (stereo unspecified)	0	0	0	67*
COC(=O)COc1ccc(S(=O)(=O)Nc2ccccc2SC)cc1	-3	127*	nt	nt
O=C(N/N=C/c1ccc(N2CCOCC2)cc1)c1ccncc1	4	-1	0	72*
O=C(Nc1cc(F)ccc1F)N1[C@@H]2CNC[C@H]1C2c1ccc(-c2ccc(F)cc2)cc1 (stereo partly specified)	nt	nt	0	-3
O=C(c1ccccn1)N1CC2(C1)[C@H](c1ccccc1)[C@@H](CO)N2Cc1ccc(F)cc1	nt	nt	0	39*
CC1=NN(c2nc(N)nc(/C(C#N)=C/c3ccc([N+](=O)[O-])o3)n2)C(C)(C)C1	nt	nt	73*	-4
CO[C@H]1CN(C)C(=O)c2ccc(NC(C)=O)cc2OC[C@H](C)N(C(=O)C2CCC2)C[C@@H]1C	nt	nt	0	30*
O=S(=O)(NCCc1ccccc1)c1cccs1	4	-53	0	1
Cc1nnsc1S(=O)c1ccc(Cl)c(Cl)c1 (stereo unspecified)	-1	6	0	-6
SMILES	Cneo AK release	C2C12 statin	Xi reactivation	DENV2 CPE
O=C(C[C@@H]1C[C@H]2c3cc(NS(=O)(=O)c4ccc(F)cc4)ccc3O[C@H]2[C@H](CO)O1)NC1CCCCC1	-4	-4	0	-5
COc1ccc(CCN2CC(C(=O)N(C)CCn3nc(C)cc3C)CCC2=O)cc1 (stereo unspecified)	1	-7	0	0
Cc1noc(C)c1NC(=O)Nc1ccc2c(c1)C(=O)N([C@H](C)CO)C[C@H](C)[C@H](CN(C)C(=O)Nc1ccc3c(c1)OCO3)OCCCC[C@@H](C)O2	-3	nt	0	3
CS(=O)(=O)N1CCc2cc(C(=O)N3CCCCC3)ccc21	-1	4	nt	nt
CCCC(NC(=O)C(C)Sc1nnnn1C1CC1)c1ccccc1 (stereo unspecified)	1	1	0	90*
COc1cccc(S(=O)(=O)Nc2ccc3c(c2)OC[C@@H](C)NC[C@@H](C)[C@@H](OC)CN(C)C3=O)c1	2	-9	0	-6
CCOC(=O)c1ccc2c(c1)nc(COc1ccc(OC)cc1)n2CC	-1	107*	nt	nt
C[C@H](CO)N1C[C@H](C)[C@@H](CN(C)S(=O)(=O)c2cn(C)cn2)Oc2c(NC(=O)CCCN(C)C)cccc2C1=O	nt	nt	-1	nt
CCOC(=O)C1=C(C)NC(=O)NC1c1ccc(OC)c(CN2CCOCC2)c1 (stereo unspecified)	7	79*	nt	nt
CC1=C(C(=O)N(C)C)CC(CC(=O)NC2CCCCC2)C(=O)N1Cc1ccc(C(C)(C)C)cc1 (stereo unspecified)	1	-17	0	43*
O=C(C[C@H]1CC[C@@H]2[C@H](COC[C@@H](O)CN2Cc2cccc(F)c2)O1)NCCc1ccncc1	-1	0	0	-1
C[C@H]1CN([C@@H](C)CO)C(=O)c2cccc(NS(=O)(=O)c3ccccc3)c2O[C@@H]1CN(C)Cc1ccc(Cl)c(Cl)c1	-1	8	0	85*
C[C@H](CO)N1C[C@H](C)[C@@H](CN(C)C(=O)c2ccccc2)OCCCC[C@H](C)Oc2ccc(NC(=O)Cc3ccccc3)cc2C1=O	-3	nt	0	-4
CCOC(=O)C1(CCOC)CCN(Cc2nc(-c3cccs3)oc2C)CC1	4	86*	0	15
COC(=O)c1ccc(CSc2nc(N3CCOCC3)c3c(c2C#N)CC(C)(C)OC3)o1	-1	81*	nt	nt
CCN1C(=O)CS/C1=N\S(=O)(=O)c1ccccc1	0	nt	nt	9

Screening data as filed in PubChem.
